Compound activity from PubChem BioAssay.
S1P4 antag – S1P4 receptor antagonists, primary screen, cell-based. hit rate 0.26% among 220,000. S1P4-expressing cells, antagonist mode, reporter read-out. Sphingosine 1-phosphate receptor 4 (Homo sapiens), O95977. inhibition, % at 4.98 µM; in the data active means inhibition above about 29%;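 further: 0% = wells stimulated with agonist and 100% = vehicle wells without agonist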
Lmaj promast – Leishmania major promastigote growth inhibition, primary screen. Leishmania major promastigotes, resazurin fluorescence viability. inhibition, % at 10 µM. hit rate 9% among 200,000. AID 1063, 2008; in the data active means inhibition above about 50%;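 further: promastigotes grown with compound for 44 hours at 28 °C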
S1P4 agonist – S1P4 receptor agonists, primary screen, cell-based; Sphingosine 1-phosphate receptor 4 (Homo sapiens), O95977; S1P4-expressing cell line, agonist reporter assay; activation, % at 4.98 µM; hit rate 0.35% among 220,000; in the data active means activation above about 11%;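 further: 0% = DMSO vehicle and 100% = reference agonist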
S1P3 antagonist – S1P3 receptor antagonists, primary screen, cell-based. CHO S1P3 NFAT-BLA reporter, FRET fluorescence, antagonist mode. hit rate 0.27% among 170,000. inhibition, % at 4.98 µM;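 active means inhibition above the plate cutoff, the mean inhibition of test wells on that plate plus 3 SD, cut at about 28% in these data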;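 further: cells challenged with S1P at its EC80 of 0.8 µM; blue over green emission ratio from cleaved BLA substrate after 4 h stimulation; 0% = S1P-stimulated wells and 100% = unstimulated DMSO-only wells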
Target sequence (Q99500 whole entry, looked up): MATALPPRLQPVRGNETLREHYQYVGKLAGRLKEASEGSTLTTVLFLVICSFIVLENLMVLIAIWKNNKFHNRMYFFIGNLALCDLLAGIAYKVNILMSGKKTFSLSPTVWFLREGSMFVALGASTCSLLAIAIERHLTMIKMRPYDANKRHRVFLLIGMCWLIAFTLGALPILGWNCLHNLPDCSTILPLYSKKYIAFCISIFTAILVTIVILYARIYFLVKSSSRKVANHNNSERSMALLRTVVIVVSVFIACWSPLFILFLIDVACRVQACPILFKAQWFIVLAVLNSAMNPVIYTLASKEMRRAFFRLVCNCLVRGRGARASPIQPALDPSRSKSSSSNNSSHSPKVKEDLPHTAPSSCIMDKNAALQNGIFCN
MDM2 E3 inh – MDM2-luciferase reporter signal enhancers, primary screen, MDM2 E3 ligase inhibitor project, cell-based, luminescence, 1536-well; signal enhancement, % at 5 µM; AID 1230, 2008; cell-based MDM2 ubiquitination luciferase reporter, 2 h; 0 = plate control, 100 = twice control, blank-subtracted; hit rate 0.11% among 210,000;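 active means signal enhancement of 30% or more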;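 further: luminescence tracks abundance of the self-degrading MDM2-luciferase fusion protein; higher signal means inhibition of MDM2 E3 ligase activity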
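Material: stable MDM2–luciferase fusion reporter cells / Quantity: 2000 cells/well / Dosing: single 5 µM compound dose, 0.2% final DMSO / Buffer or medium: DMEM / Schedule: 4 h cell settling then 2 h compound exposure, 37 °C / Detection: luminescence with SteadyLite reagent, 15 min at room temperature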
* marks the source's active call; other numbers are inactive results; · = no result given. The entries come from a sample that favours hits as a whole.

SMILES | S1P4 antag | Lmaj promast | S1P4 agonist | S1P3 antagonist | MDM2 E3 inh
C1=CC2CC1CC2CN1CCN(Cc2ccccc2)CC1 (stereo not given) | -9 | 95* | 0 | · | -5
CCOC(=O)CN(C#N)c1nc(N(C)C)nc(N(C)C)n1 | -15 | -5 | 2 | -5 | -4
CN(C)CCC(=O)c1ccc(Cl)cc1 | -3 | 100* | 1 | 1 | ·
O=C(CSc1nnc(-c2ccc(O)cc2)n1Cc1ccco1)c1ccccc1 | -2 | 54* | 1 | · | -13
COc1ccc(CNC(=O)CN(C2CCCCC2)S(C)(=O)=O)cc1 | -21 | 49 | 2 | -1 | -8
Cc1cc(Br)ccc1OCCn1ccnc1 | -16 | 72* | 0 | -11 | 1
CCOCCOc1nc(C)cc(C)c1S(=O)(=O)c1ccccc1C | 18 | 11 | 0 | -6 | 2
COc1ccc(CCNC(=O)CCC2COc3ccccc3O2)cc1OC (stereo not given) | 3 | -2 | -1 | · | -19
CCn1c(=O)n(CC(=O)Nc2ccc(F)cc2)c(=O)c2ccccc21 | 2 | 0 | 2 | -24 | -2
O=C(O)C1c2ccccc2C(=O)N(Cc2ccc(F)cc2)C1c1ccncc1 (stereo not given) | 2 | · | -2 | 9 | -9
O=C(NCCN1CCOCC1)c1ccc2c(c1)N(Cc1c(F)cccc1Cl)C(=O)c1ccccc1S2 | -9 | 100* | 0 | 6 | -13
COc1ccccc1CNC(=O)CN(CCc1ccccc1)S(C)(=O)=O | -6 | 3 | 0 | -14 | -9
O=Cc1c[nH]c2ccc(S(=O)(=O)N3CCOCC3)cc12 | 14 | -6 | 0 | 0 | -3
NC(=S)N/N=C/c1ccc(Br)o1 | -1 | -4 | 0 | 3 | -14
Fc1ccc(CN2C3=NCCCN3c3ccccc32)cc1 | -16 | -3 | -1 | -5 | -13
CCc1ccc(/C=C2/SC(N3CCOCC3)=NC2=O)cc1 | -18 | · | 1 | -9 | -10
C=CCN1C(=O)CS/C1=N\N=C\c1cccc([N+](=O)[O-])c1 | -13 | 22 | 1 | -13 | -13
CCOC(=O)C1CCCN(C(=O)c2cc(-c3ccc(F)cc3)nc3ccccc23)C1 (stereo not given) | -9 | 10 | -1 | -3 | -13
COc1cc(OC)c(-c2nn3c(C4CCCCC4)nnc3s2)cc1OC | -16 | 56* | 2 | 22 | -15
COc1ccc(N2CCN(C(c3nnnn3CCc3ccccc3)C(C)C)CC2)cc1 (stereo not given) | -11 | 89* | 2 | -20 | -10
CC(C)(C)Nc1nc(NC(C)(C)C)nc(-n2ccnc2)n1 | 0 | 98* | 0 | 24 | -3
COc1ccccc1NCc1ccc([N+](=O)[O-])s1 | -9 | 60* | 0 | 15 | -4
Clc1cccc(OCCCN2CCCC2)c1Cl | 4 | 1 | 1 | -10 | -6
Cc1cccc(CNC(=O)CCc2nnc(C3CCCCC3)o2)c1 | -7 | -8 | 3 | -5 | -25
Cc1ccc(C(=O)C2CCN(CC(=O)N3CCN(c4ccc(F)cc4)CC3)CC2)cc1 | -1 | 89* | 0 | -11 | -8
O=C(CSc1nnc(-c2ccc(O)cc2)n1Cc1ccco1)c1cccs1 | -1 | 19 | 1 | 1 | -7
C=C1C(=O)[C@@]23[C@H](O)C[C@@H]4C(C)(C)CC[C@H](O)[C@@]4(C)[C@@H]2CC[C@@H]1[C@H]3O | 27 | 100* | 0 | 0 | ·
Cc1ccccc1S(=O)(=O)c1c(C)cc(C)n(C(C)C)c1=O | -10 | 89* | 0 | · | -9
Cc1ccc(N(C(=O)c2nsc(Cl)c2Cl)C(C(=O)NC2CCCC2)c2ccc(O)cc2)cc1C (stereo not given) | -2 | 76* | 2 | 13 | -1
